Laboratory results published in ChEMBL document CHEMBL1145431, “Improved anti-osteoporosis potency and reduced endometrial membrane hyperplasia during hormone replacement therapy with estrogen-RGD peptide conjugates” (2007).
Where a SMILES comes first, the peptide text is derived from it. The star is where a group is joined. X2 = C[C@]12CC[C@@H]3c4ccc(OCC(=O)*)cc4CC[C@H]3[C@@H]1CCC2=O

Columns and labels:
[1] = test system: Mus musculus; test: Effect on serum phosphorus level in ovariectomized mouse at 0.1103 mmol/kg, ip once daily for 4 weeks; type: functional
Outline: (§1)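 OVX Kuiming mice dosed i.p. daily for 4 weeks in 0.5% CMC. Blood taken retro-orbitally on the day after the last dose, stood 30 min, spun at 3000 g for 20 min, serum stored at -20 °C. Calcium by o-methylphenolphthalein complexone, phosphorus by molybdenum blue, ALP by activity with disodium phenylphosphate substrate.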

[2] = test system: Mus musculus; test: Effect on femur length in ovariectomized mouse at 0.1103 mmol/kg, ip once daily for 4 weeks; type: functional
Outline: (§2)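 Female Kuiming mice (7 weeks, 30.7 ± 3.1 g) ovariectomized, sham group abdominorotomy. From day 5, i.p. once daily for 4 weeks at 110.3 × 10-3 mmol/kg in 0.5% CMC. Left femur cleaned, length measured, defatted in chloroform-methanol (2:1, 2 × 3 h), dried 120 °C 6 h for dry weight, ashed 800 °C 8 h. Mineral content = ash/dry weight. Ash dissolved in 6 N HCl and diluted. Ca by o-methylphenolphthalein complexone, P by molybdenum blue. Lungs and livers weighed directly.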

[3] = test system: Mus musculus; test: Effect on mineral content in ovariectomized mouse at 0.1103 mmol/kg, ip once daily for 4 weeks; type: functional; outline: as §2
[4] = test system: Mus musculus; test: Effect on serum calcium level in ovariectomized mouse at 0.1103 mmol/kg, ip once daily for 4 weeks; type: functional; outline: as §1
[5] = test system: Mus musculus; test: Effect on spleen weight in ovariectomized mouse at 0.1103 mmol/kg, ip once daily for 4 weeks; type: functional
Outline: (§3)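 Female Kuiming mice (7 weeks old, 30.7 ± 3.1 g), abdominal OVX under pentobarbital (40.0 mg/kg i.p.). From day 5 after surgery, i.p. injection once daily for 4 weeks, compound in aqueous 0.5% CMC prepared just before use. The day after the last dose, mice were anesthetized and killed, and lungs, livers, spleens and uteri were removed and weighed directly. n = 12, ANOVA, p < 0.05.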

[6] = test system: Mus musculus; test: Effect on femur ash weight in ovariectomized mouse at 0.1103 mmol/kg, ip once daily for 4 weeks; type: functional; outline: as §2
[7] = test system: Mus musculus; test: Effect on uterus weight in ovariectomized mouse at 0.1103 mmol/kg, ip once daily for 4 weeks; type: functional; outline: as §3
[8] = test system: Mus musculus; test: Effect on serum ALP lavel in ovariectomized mouse at 0.1103 mmol/kg, ip once daily for 4 weeks; type: functional; outline: as §1
[9] = test system: Mus musculus; test: Effect on dry weight of femurs in ovariectomized mouse at 0.1103 mmol/kg, ip once daily for 4 weeks; type: functional, Femur; outline: as §2
[10] = test system: Mus musculus; test: Increase in body weight in ovariectomized mouse at 0.1103 mmol/kg, ip once daily for 4 weeks; type: functional
Outline: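 Female Kuiming mice (30.7 ± 3.1 g) underwent abdominal OVX; the sham group had abdominorotomy only. From day 5 after surgery, i.p. dosing once daily for 4 weeks at 110.3 × 10-3 mmol/kg in aqueous 0.5% CMC. Body weight was recorded on the day of the last administration.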

[11] = test system: Mus musculus; test: Effect on phosphorus level in ovariectomized mouse at 0.1103 mmol/kg, ip once daily for 4 weeks; type: functional; outline: as §2
[12] = test system: Mus musculus; test: Effect on lung weight in ovariectomized mouse at 0.1103 mmol/kg, ip once daily for 4 weeks; type: functional; outline: as §2
[13] = test system: Mus musculus; test: Effect on liver weight in ovariectomized mouse at 0.110 mmol/kg, ip once daily for 4 weeks; type: functional; outline: as §2
[14] = test system: Mus musculus; test: Effect on calcium level in ovariectomized mouse at 0.1103 mmol/kg, ip once daily for 4 weeks; type: functional; outline: as §2
[15] = test system: Mus musculus; test: Effect on dry weight of femurs in mouse at 0.1103 mmol/kg, po; type: functional, Femur
Outline: (§4)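 Female Kuiming mice (7 weeks old, 30.7 ± 3.1 g) under abdominal OVX, sham group abdominorotomy only. From day 5 after surgery, dosed orally once daily for 4 weeks at 110.3 × 10-3 mmol/kg in 0.5% CMC (0.2 mL), vehicle group CMC alone. Blood drawn retro-orbitally, then left femur and organs removed under pentobarbital (40.0 mg/kg, i.p.).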

[16] = test system: Mus musculus; test: Effect on serum ALP level in mouse at 0.1103 mmol/kg, po; type: functional
Outline: (§5)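 Oral OVX Kuiming mouse model, dosed daily for 4 weeks at 110.3 × 10-3 mmol/kg in 0.5% CMC. Retro-orbital blood stood 30 min at room temperature and was spun at 3000 g for 20 min. Serum kept at -20 °C. Calcium read by o-methylphenolphthalein complexone, phosphorus by molybdenum blue, ALP by activity on disodium phenylphosphate substrate.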

[17] = test system: Mus musculus; test: Effect on calcium level in mouse at 0.1103 mmol/kg, po; type: functional; outline: as §4
[18] = test system: Mus musculus; test: Effect on phosphorus level in mouse at 0.110 mmol/kg, po; type: functional; outline: as §4
[19] = test system: Mus musculus; test: Effect on spleen weight in mouse at 0.1103 mmol/kg, po; type: functional; outline: as §4
[20] = test system: Mus musculus; test: Effect on serum calcium level in mouse at 0.1103 mmol/kg, po; type: functional; outline: as §5
[21] = test system: Mus musculus; test: Effect on liver weight in mouse at 0.1103 mmol/kg, po; type: functional; outline: as §4
[22] = test system: Mus musculus; test: Effect on lung weight in mouse at 0.1103 mmol/kg, po; type: functional; outline: as §4
[23] = test system: Mus musculus; test: Effect on serum phosphorous Concentration in mouse at 0.110 mmol/kg, po; type: functional; outline: as §5
[24] = test system: Mus musculus; test: Effect on lenght of femur in mouse at 0.110 mmol/kg, po; type: functional; outline: as §4
[25] = test system: Mus musculus; test: Effect on femur ash weight in mouse at 0.1103 mmol/kg, po; type: functional; outline: as §4

SMILES	Activity [1] [mmol/L]	Activity [2] [cm]	Ratio [3]	Activity [4] [mmol/L]	Activity [5] [mg]	Activity [6] [mg]	Activity [7] [mg]	Activity [8] [U/L]	Activity [9] [mg]	Activity [10] [g]	Activity [11] [%]	Activity [12] [mg]	Activity [13] [g]	Activity [14] [%]	other results
CC(C)[C@H](NC(=O)[C@H](CC(=O)O)NC(=O)CNC(=O)[C@@H](N)CCCNC(=N)N)C(=O)O (H-RGDV-OH)	1.605	1.614	0.394	2.011	127	27.8	61.1	35.614	58.8	33.4	24.759	171	1.153	42.739	
N=C(N)NCCC[C@H](N)C(=O)NCC(=O)N[C@@H](CC(=O)O)C(=O)N[C@@H](Cc1ccccc1)C(=O)O (H-RGDF-OH)	1.599	1.62	0.423	2.012	134	22.5	69.8	35.643	60	33.3	24.585	163	1.413	43.815	
C[C@]12CC[C@@H]3c4ccc(O)cc4CC[C@H]3[C@@H]1CC[C@@H]2O [ESTRADIOL]	1.601	1.63		2.013	151	28.5	177.1	35.286	57.7	34.1	24.995	168	1.565	44.466	Activity [15]: 63.1 mg; Activity [16]: 37.705 U/L; Activity [17]: 41.729%; Activity [18]: 24.53%; Activity [19]: 141 mg; Activity [20]: 2.02 mmol/L; Activity [21]: 1.335 g; Activity [22]: 168 mg; Activity [23]: 1.6 mmol/L; Activity [24]: 1.62 cm; Activity [25]: 22.2 mg
C[C@]12CC[C@@H]3c4ccc(OCC(=O)N[C@@H](CCCNC(=N)N)C(=O)NCC(=O)N[C@@H](CC(=O)O)C(=O)N[C@@H](Cc5ccccc5)C(=O)O)cc4CC[C@H]3[C@@H]1CCC2=O (X2-RGDF-OH)	1.602	1.639	0.462	2.008	140	24.7	55.8	32.407	65.9	34.5	24.588	179	1.458	49.55	
CC(C)[C@H](NC(=O)[C@H](CC(=O)O)NC(=O)CNC(=O)[C@H](CCCNC(=N)N)NC(=O)COc1ccc2c(c1)CC[C@@H]1[C@@H]2CC[C@]2(C)C(=O)CC[C@@H]12)C(=O)O (X2-RGDV-OH)	1.602	1.628	0.429	2.008	131	21.9	51.9	32.229	63.9	34.1	24.75	168	1.389	47.173	
N=C(N)NCCC[C@H](N)C(=O)NCC(=O)N[C@@H](CC(=O)O)C(=O)N[C@@H](CO)C(=O)O	1.603	1.617	0.396	2.01	138	27.8	71	36.643	59.8	34	24.888	168	1.295	43.48	
C[C@]12CC[C@@H]3c4ccc(O)cc4CC[C@H]3[C@@H]1CCC2=O [ESTRONE]	1.601	1.606	0.43	2.012	150	20.8	141.9	36.271	61.1	34.3	23.979	176	1.318	43.84	
C[C@]12CC[C@@H]3c4ccc(OCC(=O)N[C@@H](CCCNC(=N)N)C(=O)NCC(=O)N[C@@H](CC(=O)O)C(=O)N[C@@H](CO)C(=O)O)cc4CC[C@H]3[C@@H]1CCC2=O (X2-RGDS-OH)	1.604	1.634	0.438	2	129	22.6	63.3	32.371	66.9	32.9	24.399	173	1.347	47.613	
